For one compound, Activity results are on record in ChEMBL document CHEMBL4043093, “2-Oxo-3, 4-dihydropyrimido[4, 5-d]pyrimidinyl derivatives as new irreversible pan fibroblast growth factor receptor (FGFR) inhibitors” (Eur J Med Chem, 2017).

The test system of assay [1] is Tyrosine-protein kinase ABL1 (Homo sapiens), P00519 [Y253F]. As to the kind of experiment: Inhibition of human phosphorylated ABL1 Y253F mutant (S229 to K512 residues) expressed in HEK293 cells assessed as residual activity at 1000 nM after 30 mins by Kinomescan method relative to control. It counts as cell-based. The gist of the method: (§1)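 Single-point screen at a fixed 1 µM, run within a 456-kinase DiscoveRx KINOMEscan panel. Each kinase's read-out is Percent Control, i.e. signal relative to a control without compound. Hits were scored by a Percent Control < 35 cut-off, and an S(35) selectivity score was calculated across the non-mutant kinases.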

Assay [2] addresses Phosphatidylinositol 4-phosphate 3-kinase C2 domain-containing subunit beta (Homo sapiens) (UniProt O00750). As to the kind of experiment: Inhibition of wild-type human partial length PIK3C2B (M1 to L1634 residues) expressed in HEK293 cells assessed as residual activity at 1000 nM after 30 mins by Kinomescan method relative to control. It counts as cell-based.
Assay [3] has as its target Tyrosine-protein kinase JAK1 (Homo sapiens) (UniProt P23458). Briefly: Inhibition of wild-type human partial length JAK1 JH2 pseudokinase domain (R537 to D855 residues) expressed in HEK293 cells assessed as residual activity at 1000 nM after 30 mins by Kinomescan method relative to control. It counts as cell-based.
Assay [4] concerns the target Mitogen-activated protein kinase 3 (Homo sapiens) (UniProt P27361). As to the kind of experiment: Inhibition of wild-type human full length ERK1 (M1 to P379 residues) expressed in Escherichia coli BL21 assessed as residual activity at 1000 nM after 30 mins by Kinomescan method relative to control. In a few lines:
(§2)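 Single-concentration screen at 1 µM across a 456-kinase KINOMEscan panel. The read-out is Percent Control for each kinase.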

Assay [5] has as its target Mitogen-activated protein kinase kinase kinase 3 (Homo sapiens) (UniProt Q99759). As to the kind of experiment: Inhibition of wild-type human partial length MAP3K3 (E320 to Y626 residues) expressed in HEK293 cells assessed as residual activity at 1000 nM after 30 mins by Kinomescan method relative to control. It counts as cell-based.
Assay [6] has as its target Ephrin type-B receptor 4 (Homo sapiens) (UniProt P54760). As to the kind of experiment: Inhibition of wild-type human partial length EPHB4 (H585 to G892 residues) expressed in Escherichia coli BL21 assessed as residual activity at 1000 nM after 30 mins by Kinomescan method relative to control.
Assay [7] has as its target Rhodopsin kinase GRK1 (Homo sapiens) (UniProt Q15835). Briefly: Inhibition of wild-type human full length GRK1 (M1 to S563 residues) expressed in HEK293 cells assessed as residual activity at 1000 nM after 30 mins by Kinomescan method relative to control. It counts as cell-based. The gist of the method:
as §2

The target of assay [8] is Death-associated protein kinase 1 (Homo sapiens) (UniProt P53355). Briefly: Inhibition of wild-type human partial length DAPK1 (M1 to F296 residues) expressed in Escherichia coli BL21 assessed as residual activity at 1000 nM after 30 mins by Kinomescan method relative to control.
Assay [9] concerns Mast/stem cell growth factor receptor Kit (Homo sapiens), P10721 [L576P]. As to the kind of experiment: Inhibition of human partial length KIT L576P mutant (Y545 to D952 residues) expressed in Escherichia coli BL21 assessed as residual activity at 1000 nM after 30 mins by Kinomescan method relative to control. The gist of the method:
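KINOMEscan binding panel of 456 kinases, with the test compound at a single concentration of 1 µM. Read-out is Percent Control.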

For assay [10], the target named is Serine/threonine-protein kinase BRSK2 (Homo sapiens) (UniProt Q8IWQ3). As to the kind of experiment: Inhibition of wild-type human full length BRSK2 (M1 to L674 residues) expressed in Escherichia coli BL21 assessed as residual activity at 1000 nM after 30 mins by Kinomescan method relative to control. The gist of the method:
as §1

In assay [11] the target is Tyrosine-protein kinase Srms (Homo sapiens) (UniProt Q9H3Y6). As to the kind of experiment: Inhibition of wild-type human partial length SRMS (L208 to P488 residues) expressed in HEK293 cells assessed as residual activity at 1000 nM after 30 mins by Kinomescan method relative to control. It counts as cell-based.
The target in assay [12] is Phosphatidylinositol 4-phosphate 5-kinase type-1 alpha (Homo sapiens) (UniProt Q99755). As to the kind of experiment: Inhibition of wild-type human full length PIP5K1A (M1 to H562 residues) expressed in Escherichia coli BL21 assessed as residual activity at 1000 nM after 30 mins by Kinomescan method relative to control. In a few lines:
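Single-concentration screen at 1 µM against a 456-kinase panel (KINOMEscan). Read-out is Percent Control for each kinase. Across the 403 non-mutant kinases, an S(35) selectivity score was derived as the fraction of kinases with Percent Control < 35.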

Assay [13] addresses Leukocyte tyrosine kinase receptor (Homo sapiens) (UniProt P29376). As to the kind of experiment: Inhibition of wild-type human partial length LTK (P422 to S744 residues) expressed in Escherichia coli BL21 assessed as residual activity at 1000 nM after 30 mins by Kinomescan method relative to control.
The target in assay [14] is Serine/threonine-protein kinase tousled-like 1 (Homo sapiens) (UniProt Q9UKI8). Briefly: Inhibition of wild-type human partial length TLK1 (K447 to A754 residues) expressed in Escherichia coli BL21 assessed as residual activity at 1000 nM after 30 mins by Kinomescan method relative to control.
Assay [15] concerns the target NUAK family SNF1-like kinase 2 (Homo sapiens) (UniProt Q9H093). As to the kind of experiment: Inhibition of wild-type human partial length SNARK (P22 to A333 residues) expressed in HEK293 cells assessed as residual activity at 1000 nM after 30 mins by Kinomescan method relative to control. It counts as cell-based.
For assay [16], the target named is Tyrosine-protein kinase JAK2 (Homo sapiens) (UniProt O60674). Briefly: Inhibition of wild-type human partial length JAK2 JH1 catalytic domain (A829 to G1132 residues) expressed in HEK293 cells assessed as residual activity at 1000 nM after 30 mins by Kinomescan method relative to control. It counts as cell-based.
Assay [17] deals with Ephrin type-A receptor 5 (Homo sapiens) (UniProt P54756). As to the kind of experiment: Inhibition of wild-type human partial length EPHA5 (T627 to V930 residues) expressed in Escherichia coli BL21 assessed as residual activity at 1000 nM after 30 mins by Kinomescan method relative to control.
Assay [18] deals with Non-receptor tyrosine-protein kinase TNK1 (Homo sapiens) (UniProt Q13470). Briefly: Inhibition of wild-type human full length TNK1 (M1 to P661 residues) expressed in Escherichia coli BL21 assessed as residual activity at 1000 nM after 30 mins by Kinomescan method relative to control.
Assay [19] has as its target Macrophage-stimulating protein receptor (Homo sapiens) (UniProt Q04912). Briefly: Inhibition of wild-type human partial length MST1R (I1057 to L1363 residues) expressed in Escherichia coli BL21 assessed as residual activity at 1000 nM after 30 mins by Kinomescan method relative to control.
Assay [20] concerns the target Hepatocyte growth factor receptor (Homo sapiens) (UniProt P08581). As to the kind of experiment: Inhibition of wild-type human partial length MET (D1010 to S1367 residues) expressed in Escherichia coli BL21 assessed as residual activity at 1000 nM after 30 mins by Kinomescan method relative to control.

Macrophage-stimulating protein receptor (Homo sapiens), sequence (Q04912 25-304 limits assumed): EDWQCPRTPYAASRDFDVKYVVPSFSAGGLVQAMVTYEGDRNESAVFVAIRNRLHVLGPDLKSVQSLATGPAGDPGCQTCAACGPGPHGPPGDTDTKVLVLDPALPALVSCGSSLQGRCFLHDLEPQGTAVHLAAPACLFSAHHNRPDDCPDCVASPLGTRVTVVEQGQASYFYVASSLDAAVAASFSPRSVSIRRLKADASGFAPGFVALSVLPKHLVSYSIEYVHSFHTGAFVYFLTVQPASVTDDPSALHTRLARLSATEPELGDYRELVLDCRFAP
Macrophage-stimulating protein receptor (Homo sapiens), sequence (Q04912 310-1400 limits assumed): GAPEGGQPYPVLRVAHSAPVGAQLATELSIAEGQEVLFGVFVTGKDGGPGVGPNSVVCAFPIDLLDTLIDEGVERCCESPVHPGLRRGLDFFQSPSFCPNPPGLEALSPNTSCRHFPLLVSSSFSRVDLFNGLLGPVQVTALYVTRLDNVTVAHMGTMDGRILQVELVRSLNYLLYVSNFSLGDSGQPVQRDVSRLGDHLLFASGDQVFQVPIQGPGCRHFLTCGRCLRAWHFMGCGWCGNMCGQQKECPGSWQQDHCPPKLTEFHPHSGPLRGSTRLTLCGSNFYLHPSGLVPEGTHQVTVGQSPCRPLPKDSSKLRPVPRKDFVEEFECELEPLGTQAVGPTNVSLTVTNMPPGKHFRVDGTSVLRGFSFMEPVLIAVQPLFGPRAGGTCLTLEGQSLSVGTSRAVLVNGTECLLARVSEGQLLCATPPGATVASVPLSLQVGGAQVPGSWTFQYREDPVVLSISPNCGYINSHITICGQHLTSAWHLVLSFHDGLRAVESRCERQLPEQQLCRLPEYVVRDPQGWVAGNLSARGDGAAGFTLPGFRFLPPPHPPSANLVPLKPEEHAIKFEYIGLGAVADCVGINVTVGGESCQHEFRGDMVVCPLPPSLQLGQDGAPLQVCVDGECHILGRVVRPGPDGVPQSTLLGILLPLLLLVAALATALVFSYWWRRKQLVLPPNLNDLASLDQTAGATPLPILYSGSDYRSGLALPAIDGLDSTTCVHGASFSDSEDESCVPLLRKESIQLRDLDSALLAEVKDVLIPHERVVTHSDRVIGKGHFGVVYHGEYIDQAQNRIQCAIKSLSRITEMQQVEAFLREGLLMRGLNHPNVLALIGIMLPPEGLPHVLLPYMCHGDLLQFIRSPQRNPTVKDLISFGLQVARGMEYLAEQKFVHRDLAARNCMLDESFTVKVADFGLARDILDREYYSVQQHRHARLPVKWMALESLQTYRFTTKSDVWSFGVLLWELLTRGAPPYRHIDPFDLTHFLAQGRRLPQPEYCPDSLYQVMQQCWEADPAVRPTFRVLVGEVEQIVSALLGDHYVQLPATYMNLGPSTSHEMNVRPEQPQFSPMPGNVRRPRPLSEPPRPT
Leukocyte tyrosine kinase receptor (Homo sapiens), sequence (P29376 whole entry, the tested form may be a part): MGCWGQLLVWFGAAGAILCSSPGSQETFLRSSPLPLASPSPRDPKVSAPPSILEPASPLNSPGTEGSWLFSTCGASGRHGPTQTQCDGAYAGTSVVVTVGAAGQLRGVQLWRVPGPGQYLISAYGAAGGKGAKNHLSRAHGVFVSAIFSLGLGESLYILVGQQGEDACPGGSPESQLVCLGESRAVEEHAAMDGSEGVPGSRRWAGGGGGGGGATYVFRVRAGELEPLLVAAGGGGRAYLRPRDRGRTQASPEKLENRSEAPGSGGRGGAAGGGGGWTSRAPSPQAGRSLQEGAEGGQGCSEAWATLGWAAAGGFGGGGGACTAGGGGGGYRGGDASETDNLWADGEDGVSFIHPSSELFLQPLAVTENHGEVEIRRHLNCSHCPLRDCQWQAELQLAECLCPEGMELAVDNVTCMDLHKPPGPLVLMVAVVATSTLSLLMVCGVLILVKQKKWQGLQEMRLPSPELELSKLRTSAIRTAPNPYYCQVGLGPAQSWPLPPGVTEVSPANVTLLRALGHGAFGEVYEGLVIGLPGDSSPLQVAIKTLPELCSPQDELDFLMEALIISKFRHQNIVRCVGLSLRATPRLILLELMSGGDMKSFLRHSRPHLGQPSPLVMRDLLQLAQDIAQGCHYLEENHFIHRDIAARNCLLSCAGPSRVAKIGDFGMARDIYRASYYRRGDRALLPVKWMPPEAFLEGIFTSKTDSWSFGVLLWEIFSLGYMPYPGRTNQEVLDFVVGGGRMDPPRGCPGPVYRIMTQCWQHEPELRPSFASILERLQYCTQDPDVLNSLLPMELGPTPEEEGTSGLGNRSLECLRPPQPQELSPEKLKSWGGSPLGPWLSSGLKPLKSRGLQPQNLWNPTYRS
Phosphatidylinositol 4-phosphate 3-kinase C2 domain-containing subunit beta (Homo sapiens), sequence (O00750 whole entry, the tested form may be a part): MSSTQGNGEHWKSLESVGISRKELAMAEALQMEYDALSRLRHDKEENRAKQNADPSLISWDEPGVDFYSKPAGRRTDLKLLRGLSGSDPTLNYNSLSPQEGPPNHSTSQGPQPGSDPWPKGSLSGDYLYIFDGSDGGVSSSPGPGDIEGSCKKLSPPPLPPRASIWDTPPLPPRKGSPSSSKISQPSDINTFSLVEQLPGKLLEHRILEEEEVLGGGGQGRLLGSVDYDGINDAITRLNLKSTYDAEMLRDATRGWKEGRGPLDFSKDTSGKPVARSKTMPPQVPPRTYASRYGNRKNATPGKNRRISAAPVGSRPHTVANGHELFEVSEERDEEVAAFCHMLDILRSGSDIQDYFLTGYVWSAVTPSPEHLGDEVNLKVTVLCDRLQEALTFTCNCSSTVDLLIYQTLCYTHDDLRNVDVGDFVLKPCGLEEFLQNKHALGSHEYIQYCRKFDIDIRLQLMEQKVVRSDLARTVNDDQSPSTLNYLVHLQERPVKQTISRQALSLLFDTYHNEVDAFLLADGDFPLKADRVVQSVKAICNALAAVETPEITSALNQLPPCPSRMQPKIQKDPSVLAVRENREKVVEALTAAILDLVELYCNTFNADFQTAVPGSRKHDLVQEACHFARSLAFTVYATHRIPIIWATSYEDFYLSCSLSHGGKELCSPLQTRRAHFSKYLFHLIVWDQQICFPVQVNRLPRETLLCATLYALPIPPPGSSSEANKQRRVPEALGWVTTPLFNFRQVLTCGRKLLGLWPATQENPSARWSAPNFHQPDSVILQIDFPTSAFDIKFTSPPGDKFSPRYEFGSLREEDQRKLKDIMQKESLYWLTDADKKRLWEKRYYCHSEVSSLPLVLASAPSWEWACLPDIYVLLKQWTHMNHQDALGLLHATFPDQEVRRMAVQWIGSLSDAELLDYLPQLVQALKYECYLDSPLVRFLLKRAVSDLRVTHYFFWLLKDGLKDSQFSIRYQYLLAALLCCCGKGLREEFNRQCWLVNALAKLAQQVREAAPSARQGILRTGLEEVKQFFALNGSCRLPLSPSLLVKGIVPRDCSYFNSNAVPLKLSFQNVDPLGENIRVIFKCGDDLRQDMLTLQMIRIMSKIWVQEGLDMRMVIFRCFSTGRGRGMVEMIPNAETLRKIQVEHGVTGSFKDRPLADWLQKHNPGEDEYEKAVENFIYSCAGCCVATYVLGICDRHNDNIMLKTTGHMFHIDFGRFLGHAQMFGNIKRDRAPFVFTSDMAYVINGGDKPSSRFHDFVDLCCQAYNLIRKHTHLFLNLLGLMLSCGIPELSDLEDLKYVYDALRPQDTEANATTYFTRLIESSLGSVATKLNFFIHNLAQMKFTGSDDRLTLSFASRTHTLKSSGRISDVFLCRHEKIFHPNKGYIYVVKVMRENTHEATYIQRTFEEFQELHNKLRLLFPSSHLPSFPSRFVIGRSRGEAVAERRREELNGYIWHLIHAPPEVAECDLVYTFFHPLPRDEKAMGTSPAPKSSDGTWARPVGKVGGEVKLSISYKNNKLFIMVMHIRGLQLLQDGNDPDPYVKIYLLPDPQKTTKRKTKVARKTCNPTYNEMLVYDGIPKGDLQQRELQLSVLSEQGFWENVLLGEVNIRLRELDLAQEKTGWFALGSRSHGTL
Serine/threonine-protein kinase tousled-like 1 (Homo sapiens), sequence (Q9UKI8 whole entry, the tested form may be a part): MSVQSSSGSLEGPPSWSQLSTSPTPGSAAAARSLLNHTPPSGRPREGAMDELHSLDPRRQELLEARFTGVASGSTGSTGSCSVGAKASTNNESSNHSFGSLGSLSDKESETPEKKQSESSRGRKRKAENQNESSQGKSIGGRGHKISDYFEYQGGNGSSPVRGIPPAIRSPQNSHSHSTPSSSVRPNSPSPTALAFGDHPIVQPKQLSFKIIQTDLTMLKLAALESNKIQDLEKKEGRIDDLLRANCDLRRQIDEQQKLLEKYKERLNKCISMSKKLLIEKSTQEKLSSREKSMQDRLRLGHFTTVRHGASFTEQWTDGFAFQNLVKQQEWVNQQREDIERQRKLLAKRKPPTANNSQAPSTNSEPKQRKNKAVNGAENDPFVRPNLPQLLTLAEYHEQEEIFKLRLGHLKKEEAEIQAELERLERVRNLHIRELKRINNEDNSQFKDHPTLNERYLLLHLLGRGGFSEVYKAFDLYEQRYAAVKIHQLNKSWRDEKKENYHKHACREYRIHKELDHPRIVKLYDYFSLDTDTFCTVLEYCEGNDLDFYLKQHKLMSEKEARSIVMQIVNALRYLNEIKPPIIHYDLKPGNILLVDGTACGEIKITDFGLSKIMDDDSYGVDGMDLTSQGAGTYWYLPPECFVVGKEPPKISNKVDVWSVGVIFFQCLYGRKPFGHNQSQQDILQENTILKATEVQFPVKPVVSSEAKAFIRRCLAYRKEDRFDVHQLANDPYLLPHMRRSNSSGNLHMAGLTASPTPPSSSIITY
Mitogen-activated protein kinase 3 (Homo sapiens), sequence (P27361 whole entry, the tested form may be a part): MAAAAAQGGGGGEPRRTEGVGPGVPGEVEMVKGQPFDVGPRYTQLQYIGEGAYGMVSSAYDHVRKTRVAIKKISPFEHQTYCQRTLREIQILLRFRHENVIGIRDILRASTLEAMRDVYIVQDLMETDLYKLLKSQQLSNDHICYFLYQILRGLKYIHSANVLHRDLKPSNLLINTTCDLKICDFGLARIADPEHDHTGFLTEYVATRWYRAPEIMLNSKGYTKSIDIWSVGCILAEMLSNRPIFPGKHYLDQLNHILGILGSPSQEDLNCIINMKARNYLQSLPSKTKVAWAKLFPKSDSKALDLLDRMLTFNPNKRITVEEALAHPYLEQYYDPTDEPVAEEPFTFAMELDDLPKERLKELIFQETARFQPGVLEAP

On to `COc1cc(OC)c(Cl)c(N2Cc3cnc(Nc4ccc(F)cc4)nc3N(C3CCN(C(=O)/C=C/CN(C)C)CC3)C2=O)c1Cl`, for which the Activity in assay [1] was 38%; in [2] it was 89%; in assay [3], 97%; in assay [4] it was 100%; in assay [5] it was 1.9%; in assay [6], 100%. Moreover, the Activity was found to be 79% in assay [7]; 100% in [8]; 2.6% in assay [9]; 99% in assay [10]; 100% in [11]; 100% in [12]. For the same compound, the Activity in assay [13] is 95%; in assay [14] it was 100%; in assay [15] it was 89%; in [16], 100%; in assay [17], 100%; in assay [18] it was 93%. Moreover, the Activity in [19] was determined as 95%; in assay [20], 96%.
